Experimental data from ChEMBL document CHEMBL1212801, “Inhibitor resistance in the KPC-2 beta-lactamase, a preeminent property of this class A beta-lactamase” (Antimicrob Agents Chemother, 2010).
In brackets after ≈: the same amount, converted by molar mass. Activity calls are given as the source filed them. The calls are words filed in the database; no cut-off is given here.

Experiments:
[1] = tested on: Escherichia coli str. K-12 substr. DH10B; test: Ratio of Kcat to Kinact for Escherichia coli DH10B beta-lactamase KPC-2
[2] = tested on: Escherichia coli str. K-12 substr. DH10B; test: Inhibition of Escherichia coli DH10B beta-lactamase KPC-2 at 0.025 mM by UVD spectroscopy
[3] = tested on: Escherichia coli str. K-12 substr. DH10B; test: Km for Escherichia coli DH10B beta-lactamase KPC-2
[4] = tested on: Escherichia coli str. K-12 substr. DH10B; test: Ratio of Kinact to Km for Escherichia coli DH10B beta-lactamase KPC-2
[5] = tested on: Escherichia coli str. K-12 substr. DH10B; test: Inhibition of Escherichia coli DH10B beta-lactamase KPC-2 assessed as residual activity at 25 to 200 uM after 24 hrs by diode array spectrophotometry; values are per cent of control
[6] = tested on: Escherichia coli str. K-12 substr. DH10B; test: Inhibition of Escherichia coli DH10B beta-lactamase KPC-2 assessed as residual activity at 25 to 200 uM after 24 hrs by diode array spectrophotometry
[7] = (§1) Activity at Escherichia coli DH10B beta-lactamase KPC-2 by diode array spectrophotometry; set-up: species or system Escherichia coli str. K-12 substr. DH10B
[8] = tested on: Escherichia coli str. K-12 substr. DH10B; test: as §1
[9] = tested on: Escherichia coli str. K-12 substr. DH10B; test: Ratio of Kcat to Km for Escherichia coli DH10B beta-lactamase KPC-2
How it was run: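 Steady-state assay on a diode array spectrophotometer with 10 nM purified KPC-2 and substrates at 5–200 μM, in 10 mM PBS pH 7.4 at room temperature. Spontaneous imipenem hydrolysis was subtracted. Vmax and Km came from a nonlinear least-squares Michaelis-Menten fit.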

Escherichia coli [10] = test: Antimicrobial activity against Escherichia coli DH10B harboring beta lactamase KPC-2 by CLSI method; conditions: K-12 DH10B
Klebsiella pneumoniae = test: Antimicrobial activity against Klebsiella pneumoniae 1534 harboring beta lactamase KPC-2 by CLSI method; assay type: functional
How it was run: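 […] agar dilution MICs per CLSI, using a Steers replicator spotting 10^4 CFU per spot. For clavulanic acid and sulbactam, ampicillin was fixed at 50 mg/liter while inhibitor was increased. Piperacillin-tazobactam was tested at 8:1. Test inhibitors were held at 4 mg/liter while piperacillin, imipenem or cefotaxime was increased.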

[11] = tested on: Escherichia coli str. K-12 substr. DH10B; test: Inhibition of Escherichia coli DH10B beta-lactamase KPC-2 assessed as residual activity at 25 to 200 uM after 72 hrs by diode array spectrophotometry
Escherichia coli [12] = test: Antimicrobial activity against Escherichia coli DH10B by CLSI method; conditions: K-12 DH10B

O=C(O)C1=CSC2/C(=C\c3cc4n(n3)CSC4)C(=O)N12 (stereo not given)
kcat/kinact [1]: 250 | inhibition [2]: Active | Km [3]: 0.06 µM | kinact/Km [4]: 180000 M⁻¹ s⁻¹ | residual activity [5]: 20%

C[C@]1(Cn2ccnn2)[C@H](C(=O)O)N2C(=O)C[C@H]2S1(=O)=O
kcat/kinact [1]: 500 | Km [3]: 78.5 µM | kinact/Km [4]: 2500 M⁻¹ s⁻¹ | Activity [6]: 50%

O=C(Cc1cccs1)N[C@@H]1C(=O)N2C(C(=O)O)=C(/C=C/c3ccc([N+](=O)[O-])cc3[N+](=O)[O-])CS[C@H]12 [NITROCEFIN]
Ki [7]: 5 µM | kcat [8]: 30 s⁻¹ | kcat/Km [9]: 6.4 µM/s

C[C@@H](O)[C@H]1C(=O)N2C(C(=O)O)=C(SCCNC=N)C[C@H]12 [IMIPENEM ANHYDROUS]
Ki [7]: 19 µM | kcat [8]: 19 s⁻¹ | MIC (Escherichia coli [10]): 8 µg/mL (≈ 26.7 µM) | MIC (Klebsiella pneumoniae): 8 µg/mL (≈ 26.7 µM) | kcat/Km [9]: 1 µM/s

O=C(O)[C@H]1/C(=C/CO)O[C@@H]2CC(=O)N21
kcat/kinact [1]: 2500 | Km [3]: 8.4 µM | kinact/Km [4]: 3600 M⁻¹ s⁻¹ | Activity [11]: 5%

CC1(C)[C@H](C(=O)O)N2C(=O)C[C@H]2S1(=O)=O
kcat/kinact [1]: 1000 | Km [3]: 135 µM | kinact/Km [4]: 1200 M⁻¹ s⁻¹ | Activity [6]: 50%

CCN1CCN(C(=O)N[C@@H](C(=O)N[C@@H]2C(=O)N3[C@@H]2SC(C)(C)[C@@H]3C(=O)O)c2ccccc2)C(=O)C1=O [PIPERACILLIN]
Ki [7]: 16 µM | kcat [8]: 17 s⁻¹ | MIC (Escherichia coli [12]): 2 µg/mL (≈ 3.86 µM) | MIC (Escherichia coli [10]): 1020 µg/mL (≈ 1980 µM) | MIC (Klebsiella pneumoniae): 1020 µg/mL (≈ 1980 µM) | kcat/Km [9]: 1.1 µM/s

CC1(C)S[C@@H]2[C@H](NC(=O)[C@H](N)c3ccccc3)C(=O)N2[C@H]1C(=O)O [AMPICILLIN]
MIC (Escherichia coli [12]): 1 µg/mL (≈ 2.86 µM) | MIC (Escherichia coli [10]): 4100 µg/mL (≈ 11700 µM) | MIC (Klebsiella pneumoniae): 8190 µg/mL (≈ 23400 µM)

CO/N=C(\C(=O)N[C@@H]1C(=O)N2C(C(=O)O)=C(COC(C)=O)CS[C@H]12)c1csc(N)n1 [CEFOTAXIME]
Ki [7]: 120 µM | kcat [8]: 78 s⁻¹ | MIC (Escherichia coli [12]): 0.06 µg/mL (≈ 0.132 µM) | MIC (Escherichia coli [10]): 8 µg/mL (≈ 17.6 µM) | MIC (Klebsiella pneumoniae): 16 µg/mL (≈ 35.1 µM) | kcat/Km [9]: 0.6 µM/s
